Rad51 HR inh: blocks human Rad51 in homologous recombination | Q06609 | hRad51 DNA strand exchange, fluorescence dequenching | inhibition, % at 10 µM | 0.085% of 200,000 active | AID 1385;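 active = inhibition above 40% at the single screening dose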
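System: human Rad51 nucleoprotein filaments preassembled on unlabelled ssDNA. Reagent: labelled 47-mer dsDNA for strand exchange. Schedule: 30-min compound preincubation and 15-min exchange, both room temperature. Measured by: FRET fluorescence dequenching, excitation 485 nm, emission 520 nm. Read-out: Fluorescence-based percent inhibition, control- and blank-normalised. Benchmarks: plate controls and plate blanks.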
Arbovirus inh: antivirals against arbovirus infection; arbovirus infection cell-based antiviral screen; inhibition, % at 10 µM; 0.37% of 200,000 active; in the data active = inhibition above about 30%
Wee1 stabilizer: inhibitors of human Wee1 degradation; P30291; AID 1321; 1.2% of 220,000 active; reporter increase, % at 5 µM; HeLa Luc-Wee1K328M stability, luciferase luminescence; 100% = proteasome inhibitor MG132 effect;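 active = activation above the mean of all tested compounds plus 3 SD, set per screening run, cut at about 8.8% in these data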;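 also: cells exposed to compound for 20 h before luminescence read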
Target sequence (P30291 whole entry K328M): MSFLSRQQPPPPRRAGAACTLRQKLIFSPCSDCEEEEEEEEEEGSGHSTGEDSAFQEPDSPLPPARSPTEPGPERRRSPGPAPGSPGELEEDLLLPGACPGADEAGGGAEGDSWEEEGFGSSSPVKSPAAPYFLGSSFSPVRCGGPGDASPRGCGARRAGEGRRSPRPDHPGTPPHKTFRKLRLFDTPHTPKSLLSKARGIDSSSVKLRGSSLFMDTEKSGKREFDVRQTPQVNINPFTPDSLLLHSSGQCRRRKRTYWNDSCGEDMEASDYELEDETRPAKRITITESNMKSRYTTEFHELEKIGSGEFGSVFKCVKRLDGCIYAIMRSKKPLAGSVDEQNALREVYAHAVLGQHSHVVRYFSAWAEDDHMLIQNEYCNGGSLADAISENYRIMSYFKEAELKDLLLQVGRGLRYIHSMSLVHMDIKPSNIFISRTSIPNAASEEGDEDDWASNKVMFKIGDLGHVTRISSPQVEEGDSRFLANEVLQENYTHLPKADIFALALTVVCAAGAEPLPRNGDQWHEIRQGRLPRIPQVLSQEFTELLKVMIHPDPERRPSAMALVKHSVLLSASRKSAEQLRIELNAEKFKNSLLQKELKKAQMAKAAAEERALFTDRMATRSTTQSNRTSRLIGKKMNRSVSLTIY
CHOP inhibitor: blocks CHOP induction under ER stress; CHO-K1 CHOP-promoter luciferase, tunicamycin-induced, 15-18 h; inhibition, % at 10 µM; 3.8% of 220,000 active; AID 2732;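 active = compounds that reduced the stress-induced luciferase reporter signal by more than about 70% of percent inhibition, limit read from the data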
PKD1 inh: blocks activity of human protein kinase D1 | Q15139 | PKD1 kinase fluorescence polarization assay | inhibition, % (concentration not given with the values) | 0.056% of 200,000 active | AID 797
Lmaj promast: inhibitors of Leishmania major promastigote growth | inhibition, % at 10 µM | Leishmania major promastigotes, resazurin fluorescence viability | AID 1063 | 9% of 200,000 active;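 also: promastigotes grown with compound for 44 hours at 28 °C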
Of the large screens only hits and unclear results are named; the others gave an inactive call; ! = not confirmed by another sample. Shown are actives, neighbours in structure and some others; about 12% of the full set was active somewhere. Rule as the data show it, unless noted: active = inhibition above about 50%; inactive = the rest.

CCOC(=O)N1CCN(C(=O)C2CCN(Cc3cccc(OCc4ccccc4)c3)CC2)CC1	none
COc1cc(/C=C2\SC(=O)N(c3cccc(Cl)c3)C2=O)cc([N+](=O)[O-])c1O	CHOP inhibitor 105
CCOC(=O)N1CCN(S(=O)(=O)c2ccc(C(=O)Nc3ccc4c(c3)C(=O)NC4=O)cc2)CC1	Lmaj promast 56
C/C(=N\NC(=S)Nc1ccc(F)cc1)c1ccc2c(c1)OCCO2	Lmaj promast 77
Cc1ccccc1NS(=O)(=O)c1cc(C(=O)N2CCCC2)ccc1C	none
CCS(=O)(=O)CCSc1nc2ccccc2s1	none
O=C(Nc1ccc(Cl)cc1)C1C2CCC3C(CCC21)C3(Cl)Cl (stereo unspecified)	CHOP inhibitor 72
COc1ccc(/C=C/C(=O)c2ccc(NC(=O)c3cccs3)cc2)cc1OC	Wee1 stabilizer 9.2, Lmaj promast 98
Cc1c(NC(=S)NNC(=O)CCC(=O)O)c(=O)n(-c2ccccc2)n1C	none (no result: Arbovirus inh, PKD1 inh, Lmaj promast)
COc1ccc(N2C(=O)C(Cl)=C(N3CCN(Cc4ccccc4)CC3)C2=O)cc1	CHOP inhibitor 78
O=C(COc1ccccc1Cl)N1CCN(c2ccc(F)cc2)CC1	none
COCCNC(=O)c1cc2sc3ccccc3c2s1	none
Cc1ccc(NC(=O)COC(=O)CNC(=O)c2ccc3ccccc3c2)c([N+](=O)[O-])c1	none
CC1(C(=O)NC(=S)NNC(=O)c2ccncc2)CCCCC1	none
CCNCc1ccc(OCc2ccccc2F)c(OC)c1	Lmaj promast 81
O=C(CNC(=S)N(CCCN1CCOCC1)Cc1cccs1)N1CCCC1	none
COc1ccc(C2C(C(=O)O)CCC(=O)N2c2ccc(C)cc2)cc1OC (stereo unspecified)	none (no result: Arbovirus inh, PKD1 inh, Lmaj promast)
CCOC(=O)C(C)Sc1nc2c([nH]c3ccccc32)c(=O)n1C (stereo unspecified)	none
Cc1[nH][nH]c(=O)c1C(c1c(C)[nH][nH]c1=O)c1cn(Cc2ccc(F)cc2)c2ccccc12	Lmaj promast 99
Cc1ccc(Nc2nc(-c3c(C)nc4ccccn34)cs2)cc1	CHOP inhibitor 85, Lmaj promast 93
CCOC(=O)C1CSC(CC(=O)Nc2ccc(OC(F)(F)F)cc2)C(=O)N1 (stereo unspecified)	none (no result: Rad51 HR inh, Arbovirus inh, PKD1 inh, Lmaj promast)
Cc1ccc(NC(=O)c2ccc(NCC3CCCO3)c([N+](=O)[O-])c2)cc1Cl (stereo unspecified)	none
CC(=O)Nc1cc(C(=O)N2CCc3ccccc3C2)ccc1Sc1ccc(Cl)cc1	Wee1 stabilizer 9.6
CCOC(=O)C1(CCOc2ccccc2)CCN(Cc2cccc3nonc23)CC1	Lmaj promast 87
Cc1ccc(NC(=O)Cc2ccc3c(c2)CCCC3)cc1C	CHOP inhibitor 72
O=C(C[n+]1cccc(NC(=O)c2ccccc2)c1)c1cccc([N+](=O)[O-])c1	none
O=C(CC(c1ccccc1)c1ccccc1O)NCc1ccco1 (stereo unspecified)	none
Cc1ccccc1NC(=S)NCC1CCN(C(C)c2ccccc2)C1 (stereo unspecified)	Lmaj promast 76.3 (no result: Rad51 HR inh)
Cc1ccc(O)c(C2=Nc3ccccc3N=C(c3ccco3)C2)c1	CHOP inhibitor 87
O=C(Nc1cccc(S(=O)(=O)N2CCCCCC2)c1)c1ccc2c(c1)OCO2	none (no result: Rad51 HR inh)
OCC1(Cc2ccccc2)CCN(Cc2cccc(F)c2F)CC1	none
CC(=O)c1ccc(Nc2ccc(-c3ccccc3F)nn2)cc1	none
COc1ccc(NC(=O)c2cn(CCC#N)nc2-c2cc3ccccc3o2)cc1	none
COc1ccccc1NS(=O)(=O)c1cccc(C(=O)N/N=C(\C)c2ccc(-n3ccnc3)cc2)c1	Lmaj promast 100
COc1cccc(C(=O)n2c(SC)nc3cc4c(cc32)OCCO4)c1	none
O=C(c1ccccc1)N1CCN(c2ccc([N+](=O)[O-])cc2-n2cccc2)CC1	none (no result: Rad51 HR inh, Arbovirus inh, PKD1 inh, Lmaj promast)
CCC(C)c1ccc(OCCCCN2CCOCC2)cc1 (stereo unspecified)	Lmaj promast 97.0
COc1ccc(-c2cn3cc(C)ccc3n2)cc1OC	Wee1 stabilizer 10
CCn1ncc(CN2CCCC(C(=O)c3cccc(OC(C)C)c3)C2)c1C (stereo unspecified)	Lmaj promast 80
CC1(C)CC(=O)c2c(O)cc(OCc3ccc(Br)cc3)cc2O1	Lmaj promast 69
O=C(c1ccc(S(=O)(=O)NCC2CCCO2)cc1)N1CCN(c2cccc(Cl)c2)CC1 (stereo unspecified)	none
O=C1CCCC2=C1C(c1ccccc1)CC(=O)N2c1ccc(F)cc1F (stereo unspecified)	none
CCSC1(SCC)N=C(N)C2(C#N)C(c3ccc(F)cc3)C12C#N (stereo unspecified)	CHOP inhibitor 82
O=C(NNC(=O)C12CC3CC(CC(C3)C1)C2)c1ccccn1	none (no result: Arbovirus inh, PKD1 inh, Lmaj promast)
CCCOc1ccc([N+](=O)[O-])cc1C1NC(=S)NC(c2ccccc2)=C1C(=O)OCC (stereo unspecified)	Lmaj promast 100
COc1cc(CNC23CC4CC(CC(C4)C2)C3)ccc1OCc1ccccc1	Lmaj promast 79
O=C1c2cccc3c(N4CCCCC4)ccc(c23)C(=O)N1CCO	none
CCC(Sc1nnnn1-c1ccccc1)C(=O)Nc1nc2ccccc2s1 (stereo unspecified)	CHOP inhibitor 89
CSc1ccc(S(=O)(=O)N(C)Cc2ccccc2)cc1	none
C/C=C(/C)C(=O)OC1c2c(ccc3ccc(=O)oc23)OC(C)(C)C1OC(C)=O (stereo unspecified)	Lmaj promast 67
CN1CCN(c2nc3ccccn3c(=O)c2/C=C(\C#N)S(=O)(=O)c2ccc(Cl)cc2)CC1	none (no result: Arbovirus inh, PKD1 inh, Lmaj promast)
O=C(NC(Cc1c[nH]c2ccccc12)C(=O)O)c1ccc(Br)cc1 (stereo unspecified)	none
Cc1c(Cl)cccc1NC(=S)NN1CCOCC1	none (no result: Rad51 HR inh)
C/C(Cn1nnc([N+](=O)[O-])n1)=N\NC(=O)c1ccccc1	Lmaj promast 84
C(=N\Nc1nc2ccccc2[nH]1)/c1cccs1	Lmaj promast 98
COc1ccc(NC(C)=O)cc1NC(=O)CN1CCN(S(=O)(=O)c2ccc(C(C)C)cc2)CC1	CHOP inhibitor 73
CN(C)CCCOC(=O)c1ccccc1	none
COc1ccc(CCN(C)Cc2nc(Cc3ccc(OC)c(OC)c3)no2)cc1OC	none
Cc1ccc(-c2oc3ccccc3c(=O)c2O)cc1	CHOP inhibitor 72
Cc1ccccc1CNC1CCCCC1	none (no result: Rad51 HR inh)
Clc1ccc(-c2nc(-c3cc4cc(Cl)ccc4o3)cs2)cc1	none (no result: Arbovirus inh, PKD1 inh, Lmaj promast)
CCOc1ccc(NC(=S)NC(=O)/C=C/c2ccc(OC)c(OC)c2)c([N+](=O)[O-])c1	CHOP inhibitor 81
CCCS(=O)(=O)c1nc(S(=O)(=O)c2ccc(C)cc2)c(NCc2ccc3c(c2)OCO3)s1	Lmaj promast 62

Screening data: PubChem BioAssay, several laboratories
